Source: ChEMBL document CHEMBL1165869, “Synthesis, characterization and antihypertensive activity of pyridazinone derivatives” (2010)

Tested on: Rattus norvegicus
Test: Antihypertensive activity against methyl prednisolone acetate-indcuced hypertension in normotensive albino rat assessed as reduction in mean arterial pressure at 20 mg/kg, ip after 1 hr
Assay type: functional, Artery
Set-up: scale not given: the % may be the effect or the level left
Details: route intraperitoneal
Outline: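 Albino rats (200–250 g), conditioned in restrainer 10 min daily for one week; hypertension induced by s.c. methyl prednisolone acetate 20 mg/kg/wk for 2 weeks. Compound suspended in 1% CMC, given i.p.; mean arterial pressure read 1 h later in conscious rats by non-invasive tail-cuff. Groups of 5; mean ± SEM; one-way ANOVA with Dunnett test versus hypertensive control.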

| Compound | Activity [%] |
| --- | --- |
| COc1ccc(C2=NN(CN3c4ccccc4Sc4ccccc43)C(=O)CC2)cc1 | 33.83 |
| O=C1CCC(c2ccc(-c3ccccc3)cc2)=NN1Cn1ccc2ccccc21 | 33.46 |
| O=C1CCC(c2ccccc2)=NN1Cn1cncn1 | 38.7 |
| CC(C)Cc1ccc(C2=NN(CN3CCCC3)C(=O)CC2)cc1 | 32.97 |
| Cc1ccc(C2=NN(Cn3ccc4ccccc43)C(=O)CC2)cc1 | 23.85 |
| CC(C)Cc1ccc(C2=NN(CN3c4ccccc4Sc4ccccc43)C(=O)CC2)cc1 | 25.58 |
| Cc1ccc(C2=NN(CN3CCCC3)C(=O)CC2)cc1 | 31.74 |
| O=C1CCC(c2ccc(Cl)cc2)=NN1CN1CCNCC1 | 28.78 |
| O=C1CCC(c2ccc(-c3ccccc3)cc2)=NN1CN1CCNCC1 | 30.14 |
| Cc1ccc(C2=NN(CN3CCOCC3)C(=O)CC2)cc1 | 14.12 |
| CC(C)Cc1ccc(C2=NN(Cn3ccc4ccccc43)C(=O)CC2)cc1 | 28.91 |
| O=C1CCC(c2ccc(Cl)cc2)=NN1CN1CCOCC1 | 25.83 |
| O=C1CCC(c2ccc(-c3ccccc3)cc2)=NN1CN1CCOCC1 | 29.52 |
| O=C1CCC(c2ccc(-c3ccccc3)cc2)=NN1CN1CCCCC1 | 29.52 |
| NNc1nncc2ccccc12 [HYDRALAZINE] | 40.76 |
| O=C1CCC(c2ccccc2)=NN1CN1CCNCC1 | 41.99 |
| CC(C)Cc1ccc(C2=NN(Cn3cncn3)C(=O)CC2)cc1 | 34.94 |
| CCc1ccc(C2=NN(CN3c4ccccc4Sc4ccccc43)C(=O)CC2)cc1 | 36.17 |
| CCc1ccc(C2=NN(CN3CCN(C)CC3)C(=O)CC2)cc1 | 47.14 |

| Compound | Activity [%] |
| --- | --- |
| O=C1CCC(c2ccc(-c3ccccc3)cc2)=NN1Cn1cncn1 | 39.5 |
| CCc1ccc(C2=NN(CN3CCNCC3)C(=O)CC2)cc1 | 36.05 |
| Cc1ccc(C2=NN(CN3CCNCC3)C(=O)CC2)cc1 | 40.98 |
| COc1ccc(C2=NN(CN3CCOCC3)C(=O)CC2)cc1 | 29.77 |
| O=C1CCC(c2ccccc2)=NN1CN1CCOCC1 | 31.21 |
| O=C1CCC(c2ccc(Cl)cc2)=NN1CN1c2ccccc2Sc2ccccc21 | 38.88 |
| COc1ccc(C2=NN(CN3CCCC3)C(=O)CC2)cc1 | 31.62 |
| CN1CCN(CN2N=C(c3ccc(-c4ccccc4)cc3)CCC2=O)CC1 | 25.58 |
| CCc1ccc(C2=NN(Cn3cncn3)C(=O)CC2)cc1 | 29.52 |
| CCc1ccc(C2=NN(CN3CCCCC3)C(=O)CC2)cc1 | 30.51 |
| COc1ccc(C2=NN(CN3CCNCC3)C(=O)CC2)cc1 | 35.44 |
| O=C1CCC(c2ccc(-c3ccccc3)cc2)=NN1CN1c2ccccc2Sc2ccccc21 | 25.91 |
| CCc1ccc(C2=NN(CN3CCCC3)C(=O)CC2)cc1 | 44.31 |
| O=C1CCC(c2ccccc2)=NN1CN1CCCCC1 | 33.46 |
| COc1ccc(C2=NN(CN3CCN(C)CC3)C(=O)CC2)cc1 | 36.05 |
| O=C1CCC(c2ccccc2)=NN1Cn1ccc2ccccc21 | 15.81 |
| O=C1CCC(c2ccc(-c3ccccc3)cc2)=NN1CN1CCCC1 | 30.14 |
| O=C1CCC(c2ccc(Cl)cc2)=NN1CN1CCCC1 | 30.01 |
| O=C1CCC(c2ccc(Cl)cc2)=NN1Cn1ccc2ccccc21 | 36.3 |

| Compound | Activity [%] |
| --- | --- |
| O=C1CCC(c2ccc(Cl)cc2)=NN1Cn1cncn1 | 29.77 |
| COc1ccc(C2=NN(Cn3ccc4ccccc43)C(=O)CC2)cc1 | 32.72 |
| O=C1CCC(c2ccccc2)=NN1CN1c2ccccc2Sc2ccccc21 | 42.4 |
| CC(C)Cc1ccc(C2=NN(CN3CCCCC3)C(=O)CC2)cc1 | 16.09 |
| CCc1ccc(C2=NN(CN3CCOCC3)C(=O)CC2)cc1 | 47.31 |
| CCc1ccc(C2=NN(Cn3ccc4ccccc43)C(=O)CC2)cc1 | 32.97 |
| Cc1ccc(C2=NN(CN3CCCCC3)C(=O)CC2)cc1 | 35.56 |
| O=C1CCC(c2ccccc2)=NN1CN1CCCC1 | 19.11 |
| CN1CCN(CN2N=C(c3ccc(Cl)cc3)CCC2=O)CC1 | 39.5 |
| Cc1ccc(C2=NN(Cn3cncn3)C(=O)CC2)cc1 | 41.16 |
| CC(C)Cc1ccc(C2=NN(CN3CCN(C)CC3)C(=O)CC2)cc1 | 28.29 |
| Cc1ccc(C2=NN(CN3c4ccccc4Sc4ccccc43)C(=O)CC2)cc1 | 34.94 |
| CC(C)Cc1ccc(C2=NN(CN3CCNCC3)C(=O)CC2)cc1 | 32.48 |
| COc1ccc(C2=NN(Cn3cncn3)C(=O)CC2)cc1 | 29.27 |
| Cc1ccc(C2=NN(CN3CCN(C)CC3)C(=O)CC2)cc1 | 39.13 |
| O=C1CCC(c2ccc(Cl)cc2)=NN1CN1CCCCC1 | 24.84 |
| CN1CCN(CN2N=C(c3ccccc3)CCC2=O)CC1 | 39.93 |
| CC(C)Cc1ccc(C2=NN(CN3CCOCC3)C(=O)CC2)cc1 | 24.22 |
| COc1ccc(C2=NN(CN3CCCCC3)C(=O)CC2)cc1 | 27.16 |
